Screening results from PubChem.
BB579 growth dn = growth inhibitors of yeast BB579 in restrictive medium, primary screen, yeast lifespan-shortening project, S. cerevisiae | hit rate 0.51% among 140,000 | inhibition, % at 10 µM | OD615, 48 h;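 active = inhibition above a set limit, 3 SD over the mean compound inhibition, cut at about 44% in these data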
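controls = amphotericin B 10 µg/mL, positive | assay system = DeaD yeast strain BB579 | schedule = 48 h compound exposure at 30 °C after 4 h preincubation | detection = OD615 turbidity measurement | medium = restrictive CSMM-D medium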
Yeast life ext = compounds extending yeast replicative lifespan, primary screen, S. cerevisiae, OD615; hit rate 0.68% among 130,000; S. cerevisiae growth with nicotinamide; deaD strain in restrictive glucose medium; inhibition of the nicotinamide effect, % at 10 µM; AID 775, 2007;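 active = inhibition above a set limit, placed 3 SD over the median of all compounds, cut at about 26% in these data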
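Material: Modified budding yeast, DeaD strain | Medium: Restrictive glucose medium | Probe or stimulus: 1.5 mM nicotinamide | Dosing: Single dose 10 µM compound, 0.25% DMSO | Times: 48 h at 30 °C | Technique: OD615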
WT yeast gro inh = growth inhibition of WT strain, primary screen, mitochondrial fusion inhibitor project, WT and mutant strains, chemical genetic. mitochondrial fusion phenotypic screen. inhibition, % at 10 µM. hit rate 2.1% among 190,000; in the data active = inhibition above about 58%; tested in S. cerevisiae
RAM network inh = inhibitors of the yeast RAM network, primary screen, dse1pr::URA3 reporter, 5-FOA selection; inhibition, % at 50 µM; hit rate 1.8% among 190,000; S. cerevisiae dse1pr::URA3 reporter, 5-FOA growth OD615, 2 d; analog-sensitive cbk1-as2 kinase mutant strain;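 active = inhibition above a set limit, 3 SD over mean compound inhibition, cut at about 8.4% in these data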;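 note: inhibition rescues growth on 5-FOA so higher OD means more RAM inhibition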
Cl transport mod = KCC2 cotransporter modulators, thallium flux, primary screen, cell-based, HEK293 KCC2, FluoZin-2 fluorescence, MLSMR; Solute carrier family 12 member 5 (Homo sapiens), Q9H2X9; KCC2 cells, thallium flux FluoZin-2 fluorescence; B-score of Tl+ flux slope (higher = more flux/activation; lower = inhibition) at 10 µM; hit rate 2.2% among 190,000;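 active = thallium flux slope and its plate-corrected score both differing from the plate sample mean at a set confidence after two filtering rounds, in either direction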;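 note: slope of fluorescence scaled to starting intensity during 10 to 20 s after thallium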
Target sequence (Q9H2X9 whole entry, looked up): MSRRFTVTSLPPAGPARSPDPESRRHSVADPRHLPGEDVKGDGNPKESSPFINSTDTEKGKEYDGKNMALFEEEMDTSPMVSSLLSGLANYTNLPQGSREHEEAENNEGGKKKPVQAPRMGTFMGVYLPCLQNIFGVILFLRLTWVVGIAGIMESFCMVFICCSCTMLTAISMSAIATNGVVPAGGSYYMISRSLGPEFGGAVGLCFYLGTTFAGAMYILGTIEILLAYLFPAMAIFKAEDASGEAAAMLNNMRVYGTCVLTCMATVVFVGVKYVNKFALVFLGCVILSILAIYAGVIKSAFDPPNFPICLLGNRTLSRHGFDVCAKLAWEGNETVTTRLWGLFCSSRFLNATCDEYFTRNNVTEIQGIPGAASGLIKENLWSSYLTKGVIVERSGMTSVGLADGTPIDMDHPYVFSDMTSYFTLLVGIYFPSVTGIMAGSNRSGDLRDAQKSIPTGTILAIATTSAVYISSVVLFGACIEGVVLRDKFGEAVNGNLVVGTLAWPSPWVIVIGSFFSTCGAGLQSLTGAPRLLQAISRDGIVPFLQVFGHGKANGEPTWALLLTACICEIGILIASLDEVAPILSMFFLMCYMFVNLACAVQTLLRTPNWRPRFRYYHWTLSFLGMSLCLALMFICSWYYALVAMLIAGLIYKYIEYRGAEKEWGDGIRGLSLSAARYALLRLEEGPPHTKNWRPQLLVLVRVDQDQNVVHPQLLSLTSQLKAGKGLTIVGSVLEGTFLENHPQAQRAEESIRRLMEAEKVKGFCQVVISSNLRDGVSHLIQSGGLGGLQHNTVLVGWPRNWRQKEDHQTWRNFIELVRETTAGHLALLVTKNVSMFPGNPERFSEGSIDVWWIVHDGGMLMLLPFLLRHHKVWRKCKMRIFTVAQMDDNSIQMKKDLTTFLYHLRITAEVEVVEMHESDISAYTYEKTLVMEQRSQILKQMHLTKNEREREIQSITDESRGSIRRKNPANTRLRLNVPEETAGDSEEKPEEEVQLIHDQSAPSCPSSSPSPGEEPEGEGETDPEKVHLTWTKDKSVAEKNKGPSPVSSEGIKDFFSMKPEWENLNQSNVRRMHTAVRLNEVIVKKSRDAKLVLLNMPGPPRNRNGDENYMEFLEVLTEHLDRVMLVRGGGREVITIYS
KCC2 sec1 = KCC2 modulators in sodium-free buffer, confirmation, cell-based, HEK293 KCC2, thallium flux, secondary assay; shares compounds with Cl transport mod; FluoZin2 fluorescence; hits give high values; normalised thallium flux (F/F0 slope) at 10 µM; hit rate 15% among 3,700; AID 1713, 2009;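 active = thallium flux slope above the same plate's solvent-only control mean plus 3 SD; inconclusive = the two replicate wells disagree; inactive = no significant difference from solvent-only control wells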
KCC2 bumet counter = thallium flux persisting under bumetanide in KCC2 cells, confirmation, counter-screen for KCC2 modulator project, cell-based, HEK293 KCC2, FluoZin2, secondary assay 3 | hit rate 49% among 3,700 | shares compounds with Cl transport mod | normalized thallium flux at 10 µM | AID 1714, 2009 | HEK293-KCC2 + bumetanide/ouabain; hits give high values;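 active = thallium entry rate above the same plate's blocked-transporter control wells by more than 3 SD; inconclusive = the two repeat wells disagree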;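 note: raw slope of fluorescence over initial fluorescence between 10 and 20 s after thallium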
KCC2 sec2 = KCC2 modulators without ouabain present, confirmation, cell-based, HEK293 KCC2, thallium flux, FluoZin2, secondary assay 2; shares compounds with Cl transport mod; thallium flux FluoZin2 fluorescence; actives lie on both sides; F/F0 rise rate, 10–20 s post-thallium; normalized thallium flux at 10 µM; hit rate 23% among 3,700;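 active = thallium flux slope more than 3 SD above or below the plate's solvent-only control mean, mostly below; inconclusive = the two repeat wells disagreed; inactive = no significant shift from solvent-only controls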
HEK counter1 = thallium flux modulation in parental HEK cells, confirmation, counter-screen for KCC2 modulator project, cell-based, counterscreen 1; hit rate 46% among 3,700; AID 1716, 2009; shares compounds with Cl transport mod; thallium flux rate (normalised fluorescence) at 10 µM; HEK293 parental cells, thallium flux FluoZin2, ouabain; baseline-ratio fluorescence slope, 10–20 s after thallium;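 active = thallium flux rate significantly above the same plate's solvent-only control wells, beyond their mean plus 3 SD; inconclusive = the two replicate wells gave conflicting results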
KCC2 retest ouab = KCC2 inhibitors and activators, ouabain retest, confirmation, HEK-KCC2 cells. shares compounds with Cl transport mod. HEK293-KCC2, thallium flux FluoZin2 fluorescence; bidirectional: low = inhibitor, high = activator. raw Tl+ flux slope (below DMSO = inhibition, above = activation) at 10 µM. hit rate 48% among 3,700. AID 1717, 2009;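 active = thallium flux slope beyond 3 SD from same-plate DMSO control mean in most replicates, usually higher, sometimes lower; inconclusive = repeat tests gave conflicting results; inactive = no significant difference from controls in most replicates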;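 note: slope of initial-normalized fluorescence between seconds 10 and 20 after thallium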
HEK293 Tl flux2 = native HEK Tl+ uptake effects, second counter-screen – HEK cells, counterscreen 2, counter-screen for KCC2 modulator project, confirmation. hit rate 33% among 3,700. thallium flux slope at 10 µM. shares compounds with Cl transport mod. HEK293 parental, thallium flux FluoZin-2 fluorescence slope. AID 1718, 2009;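 active = thallium flux slope above the same plate's solvent-control mean plus 3 SD in both duplicate wells; inconclusive = duplicate wells that disagreed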;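 note: run without ouabain in cells lacking the KCC2 cotransporter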
Hits are given with their value. Rows were chosen to be rich in hits. Some 5.5% of all compounds tested hit in one or more screens of this group.

`CCc1c(C)nc2ncnn2c1NCCc1ccc(Cl)cc1` gave WT yeast gro inh inactive and RAM network inh inactive.
COc1ccc(-n2c(C)nc3cc(C(=O)NCCN4CCOCC4)ccc32)cc1 was read as BB579 growth dn inactive, Yeast life ext inactive, WT yeast gro inh inactive, RAM network inh inactive, Cl transport mod -6.35, KCC2 sec1 inactive, KCC2 bumet counter inactive, KCC2 sec2 inactive, HEK counter1 inactive, KCC2 retest ouab inactive and HEK293 Tl flux2 inactive.
CCOCCCNC(=O)C(NC(=O)c1ccccc1O)c1ccc(Cl)cc1 (stereo not drawn) was read as WT yeast gro inh inactive, RAM network inh inactive and Cl transport mod inactive.
O=C(Cn1cnc2c(nnn2Cc2ccccc2)c1=O)N1CCCc2ccccc21 was read as BB579 growth dn inactive, Yeast life ext inactive, WT yeast gro inh inactive, RAM network inh inactive, Cl transport mod -4.46, KCC2 sec1 inactive, KCC2 bumet counter inactive, KCC2 sec2 0.0216, HEK counter1 inactive, KCC2 retest ouab inconclusive and HEK293 Tl flux2 inactive.
Cc1cc(C)nc(NC2=NCCN2C(=S)Nc2c(C)cccc2C)n1 was read as WT yeast gro inh inactive, RAM network inh inactive and Cl transport mod inactive.
`CC1CCCCN1S(=O)(=O)c1ccc(C(=O)Nc2sccc2C(N)=O)cc1` (stereo not drawn) gave BB579 growth dn inactive, Yeast life ext inactive, WT yeast gro inh inactive, RAM network inh inactive, Cl transport mod -3.95, KCC2 sec1 inactive, KCC2 bumet counter inactive, KCC2 sec2 inactive, HEK counter1 inactive, KCC2 retest ouab inactive and HEK293 Tl flux2 inactive.
For O=C(c1ccc(-c2ccccc2)cc1)N1CCN(c2ccccn2)CC1 the results were WT yeast gro inh inactive, RAM network inh inactive and Cl transport mod inactive.
Screening Nc1c(Cl)ncnc1N/N=C/c1ccc2ccccc2n1 returned BB579 growth dn inactive, Yeast life ext inactive, WT yeast gro inh inactive, RAM network inh inactive and Cl transport mod inactive.
Cc1cccc(N2C(=O)C(Cc3ccccc3)NC2=S)c1 (stereo not drawn) was read as BB579 growth dn inactive, Yeast life ext inactive, WT yeast gro inh inactive, RAM network inh inactive and Cl transport mod inactive.
`NS(=O)(=O)c1ccc2c(c1)oc(=O)c1cc(S(N)(=O)=O)ccc12` gave WT yeast gro inh inactive, RAM network inh inactive and Cl transport mod inactive.
Screening CC(C(N)=O)N1C(=O)c2cccc3cccc1c23 (stereo not drawn) returned BB579 growth dn inactive, Yeast life ext inactive, WT yeast gro inh inactive and RAM network inh inactive.
For COC(=O)C1=C(C(=O)OC)C(c2cc(Cl)ccc2O)c2sc(=O)[nH]c2S1 (stereo not drawn) the results were BB579 growth dn inactive, Yeast life ext inactive, WT yeast gro inh inactive, RAM network inh inactive, Cl transport mod -4.4, KCC2 sec1 inactive, KCC2 bumet counter inactive, KCC2 sec2 inconclusive, HEK counter1 inconclusive, KCC2 retest ouab 0.014 and HEK293 Tl flux2 inconclusive.
NC(=O)NC(=O)COC(=O)[C@H](Cc1ccccc1)NC(=O)c1cccs1 was read as WT yeast gro inh inactive, RAM network inh inactive and Cl transport mod inactive.
CC1CCCCN1C(=S)NC(=O)c1cccs1 (stereo not drawn) was read as Cl transport mod 36.4, KCC2 sec1 0.0215, KCC2 bumet counter 0.0572, KCC2 sec2 inactive, HEK counter1 0.0345, KCC2 retest ouab 0.0502 and HEK293 Tl flux2 0.0164.
For O=C(Nc1nnc(-c2cccs2)s1)C1CC1 the results were WT yeast gro inh inactive, RAM network inh inactive and Cl transport mod inactive.
For O=C(NNC1=C(C(=O)C(F)(F)F)CCC1)c1ccc(Br)cc1 the results were BB579 growth dn inactive, Yeast life ext inactive, WT yeast gro inh inactive, RAM network inh inactive, Cl transport mod 11, KCC2 sec1 inactive, KCC2 bumet counter 0.024, KCC2 sec2 inactive, HEK counter1 0.015, KCC2 retest ouab inconclusive and HEK293 Tl flux2 0.012.
Screening Cc1ccc(/C=N/NC(=O)c2ccc(Br)o2)s1 returned BB579 growth dn inactive, Yeast life ext inactive, WT yeast gro inh inactive, RAM network inh inactive, Cl transport mod 5.3, KCC2 sec1 inactive, KCC2 bumet counter 0.0092, KCC2 sec2 inactive, HEK counter1 inconclusive, KCC2 retest ouab inactive and HEK293 Tl flux2 inactive.
Screening Cc1ccc(S(=O)(=O)NNC(=O)c2ccoc2C)cc1 returned Cl transport mod inactive.
`CC(C)Cc1cc(C(=O)Nc2sc3c(c2C#N)CCC3)no1` gave BB579 growth dn inactive, Yeast life ext inactive, WT yeast gro inh inactive, RAM network inh 10, Cl transport mod 4.8, KCC2 sec1 inactive, KCC2 bumet counter 0.017, KCC2 sec2 inactive, HEK counter1 0.017, KCC2 retest ouab 0.027 and HEK293 Tl flux2 0.014.
`CC1(C)CC(=O)c2cnc(NC(=O)CCc3ccccc3)nc2C1` gave BB579 growth dn inactive, Yeast life ext inactive, WT yeast gro inh inactive, RAM network inh inactive and Cl transport mod inactive.
